In brackets after ≈: the same amount, converted by molar mass.
Assays:
Assay type in all cases: functional
Candida albicans [1] = test: Antifungal activity against Candida albicans ATCC MYA-574 after 47 hrs by broth microdilution method; conditions: ATCC MYA-574, 47 h
Method in brief: (§1)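 Fluconazole-resistant or susceptible-dose-dependent C. albicans ATCC strains were tested by broth microdilution in RPMI 1640-MOPS. Inoculum was 1.1 × 10^3–1.5 × 10^3 CFU/ml, with incubation at 35°C for about 47 h. Yeast MIC was read as about 50% turbidity decrease relative to growth control, except amphotericin B, read at complete inhibition.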

Malassezia furfur = test: Antifungal activity against Malassezia furfur NBRC 0656 after 48 hrs by broth microdilution method; conditions: NBRC 0656, 48 h
Method in brief: (§2)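 CLSI M27-A2 (yeasts) / M38-A (moulds) broth microdilution in RPMI 1640 buffered to pH 7.0 with 0.165 M MOPS. Malassezia furfur got the same medium supplemented with glucose, bile salts, glycerol, glycerol monostearate and Tween 20. Final inoculum 0.65 × 10^3–2.5 × 10^3 CFU/ml for yeasts and 0.87 × 10^4–3.8 × 10^4 CFU/ml for filamentous fungi. Incubation at 35°C except M. racemosus and F. solani, which were held at 30°C.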

Candida albicans [2] = test: Antifungal activity against Candida albicans ATCC MYA-573 after 47 hrs by broth microdilution method; conditions: ATCC MYA-573, 47 h
Method in brief: (§3)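 Fluconazole-resistant or susceptible-dose-dependent ATCC C. albicans strains were tested by CLSI M27-A2 broth microdilution in RPMI 1640–0.165 M MOPS, pH 7.0, with a final inoculum of 1.1–1.5 × 10^3 CFU/ml at 35°C for about 47 h. MIC was the lowest concentration with a prominent (~50%) turbidity decrease relative to growth control; amphotericin B was read at complete inhibition.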

Candida albicans [3] = test: Antifungal activity against Candida albicans TIMM 1623 after 48 hrs by broth microdilution method; conditions: TIMM 1623, 48 h; method in brief: as §2
Candida albicans [4] = test: Antifungal activity against Candida albicans ATCC 10261 after 48 hrs by broth microdilution method; conditions: ATCC 10261, 48 h; method in brief: as §2
Aspergillus niger = test: Antifungal activity against Aspergillus niger NBRC 33023 after 48 hrs by broth microdilution method; conditions: NBRC 33023, 48 h; method in brief: as §2
[5] = test system: Meyerozyma guilliermondii; test: Antifungal activity against Candida guilliermondii IFO 10279 after 48 hrs by broth microdilution method; conditions: IFO 10279, 48 h; method in brief: as §2
Candida albicans [6] = test: Antifungal activity against Candida albicans ATCC 64550 after 47 hrs by broth microdilution method; conditions: ATCC 64550, 47 h; method in brief: as §1
Rhizopus arrhizus = test: Antifungal activity against Rhizopus oryzae NBRC 31005 after 24 hrs by broth microdilution method; conditions: NBRC 31005, 24 h; method in brief: as §2
Pichia kudriavzevii = test: Antifungal activity against Candida krusei clinical isolates after 48 hrs by broth microdilution method
Method in brief: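 Japanese hospital Candida isolates were tested by CLSI M27-A2 broth microdilution in RPMI 1640–MOPS, pH 7.0, with inocula of 0.57–2.5 × 10^3 CFU/ml at 35°C for about 48 h. Inocula came from 24-h potato dextrose agar cultures. MIC was the lowest concentration with about 50% turbidity reduction versus growth control (complete inhibition for amphotericin B). Range, MIC50 and MIC90 were reported.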

Aspergillus fumigatus [7] = test: Antifungal activity against Aspergillus fumigatus clinical isolates after 48 hrs by broth microdilution method
Method in brief: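 Clinical isolates from Japanese hospitals or culture collections were tested by broth microdilution in RPMI 1640-MOPS. Inoculum was 0.57 × 10^3–2.5 × 10^3 CFU/ml for yeasts and 0.4 × 10^4–3.3 × 10^4 CFU/ml for filamentous fungi. Incubation was at 35°C for about 48 h, or 72 h where footnoted. Results were summarised as MIC range, MIC50 and MIC90.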

Aspergillus fumigatus [8] = test: Antifungal activity against Aspergillus fumigatus TIMM 0063 after 48 hrs by broth microdilution method; conditions: TIMM 0063, 48 h; method in brief: as §2
Cryptococcus neoformans = test: Antifungal activity against Cryptococcus neoformans ATCC 90113 after 72 hrs by broth microdilution method; conditions: ATCC 90113, 72 h; method in brief: as §2
Aspergillus nidulans = test: Antifungal activity against Aspergillus nidulans NBRC 33017 after 48 hrs by broth microdilution method; conditions: NBRC 33017, 48 h; method in brief: as §2
Candida albicans [9] = test: Antifungal activity against Candida albicans ATCC MYA-575 after 47 hrs by broth microdilution method; conditions: ATCC MYA-575, 47 h; method in brief: as §3
Candida albicans [10] = test: Antifungal activity against Candida albicans ATCC 96901 after 47 hrs by broth microdilution method; conditions: ATCC 96901, 47 h; method in brief: as §3
Candida dubliniensis = test: Antifungal activity against Candida dubliniensis ATCC MYA-577 after 48 hrs by broth microdilution method; conditions: ATCC MYA-577, 48 h; method in brief: as §2
Nakaseomyces glabratus = test: Antifungal activity against Candida glabrata ATCC 90030 after 48 hrs by broth microdilution method; conditions: ATCC 90030, 48 h; method in brief: as §2
Aspergillus fumigatus [11] = test: Antifungal activity against Aspergillus fumigatus IFM 49895 after 48 hrs by broth microdilution method; conditions: IFM 49895, 48 h; method in brief: as §2
Trichosporon asahii = test: Antifungal activity against Trichosporon asahii JCM 2466 after 48 hrs by broth microdilution method; conditions: JCM 2466, 48 h; method in brief: as §2
Candida albicans [12] = test: Antifungal activity against Candida albicans ATCC MYA-2732 after 47 hrs by broth microdilution method; conditions: ATCC MYA-2732, 47 h; method in brief: as §1

SMILES | MIC (Candida albicans [1]) [µg/mL] | MFC (Malassezia furfur) [µg/mL] | MIC (Malassezia furfur) [µg/mL] | MIC (Candida albicans [2]) [µg/mL] | MFC (Candida albicans [3]) [µg/mL] | MIC (Candida albicans [3]) [µg/mL] | MFC (Candida albicans [4]) [µg/mL] | MIC (Candida albicans [4]) [µg/mL] | MFC (Aspergillus niger) [µg/mL] | MIC (Aspergillus niger) [µg/mL] | MFC [5] [µg/mL] | MIC [5] [µg/mL] | MIC (Candida albicans [6]) [µg/mL] | MFC (Rhizopus arrhizus) [µg/mL] | MIC (Rhizopus arrhizus) [µg/mL] | MIC50 (Pichia kudriavzevii) [µg/mL] | MIC90 (Pichia kudriavzevii) [µg/mL] | MIC50 (Aspergillus fumigatus [7]) [µg/mL] | MIC90 (Aspergillus fumigatus [7]) [µg/mL] | MFC (Aspergillus fumigatus [8]) [µg/mL] | other results
C[C@@H](c1ncncc1F)[C@](O)(Cn1cncn1)c1ccc(F)cc1F [VORICONAZOLE] | 0.25 (≈ 0.716 µM) | > 64 | 0.0625 (≈ 0.179 µM) | 0.25 (≈ 0.716 µM) | > 64 | 0.0039 (≈ 0.0112 µM) | > 64 | 0.0039 (≈ 0.0112 µM) | 16 (≈ 45.8 µM) | 0.5 (≈ 1.43 µM) | 0.5 (≈ 1.43 µM) | 0.0625 (≈ 0.179 µM) | 0.25 (≈ 0.716 µM) | 32 (≈ 91.6 µM) | 8 (≈ 22.9 µM) | 0.5 (≈ 1.43 µM) | 0.5 (≈ 1.43 µM) | 1 (≈ 2.86 µM) | 1 (≈ 2.86 µM) | 1 (≈ 2.86 µM) | MIC (Aspergillus fumigatus [8]): 1 µg/mL (≈ 2.86 µM); MFC (Cryptococcus neoformans): > 64 µg/mL; MIC (Cryptococcus neoformans): 0.0625 µg/mL (≈ 0.179 µM); MFC (Aspergillus nidulans): 0.25 µg/mL (≈ 0.716 µM); MIC (Aspergillus nidulans): 0.125 µg/mL (≈ 0.358 µM); MIC (Candida albicans [9]): 0.0625 µg/mL (≈ 0.179 µM); MIC (Candida albicans [10]): 0.5 µg/mL (≈ 1.43 µM); MFC (Candida dubliniensis): > 64 µg/mL; MIC (Candida dubliniensis): 0.0078 µg/mL (≈ 0.0223 µM); MFC (Nakaseomyces glabratus): > 64 µg/mL; MIC (Nakaseomyces glabratus): 0.25 µg/mL (≈ 0.716 µM); MFC (Aspergillus fumigatus [11]): 8 µg/mL (≈ 22.9 µM); MIC (Aspergillus fumigatus [11]): 2 µg/mL (≈ 5.73 µM); MFC (Trichosporon asahii): > 64 µg/mL; MIC (Trichosporon asahii): 0.0625 µg/mL (≈ 0.179 µM); MIC (Candida albicans [12]): 0.25 µg/mL (≈ 0.716 µM)
OC(Cn1cncn1)(Cn1cncn1)c1ccc(F)cc1F [FLUCONAZOLE] | 64 (≈ 209 µM) | > 64 | 4 (≈ 13.1 µM) | > 64 | > 64 | 0.125 (≈ 0.408 µM) | > 64 | 0.125 (≈ 0.408 µM) | > 64 | > 64 | > 64 | 4 (≈ 13.1 µM) | 16 (≈ 52.2 µM) | > 64 | > 64 | 64 (≈ 209 µM) | 64 (≈ 209 µM) | > 64 | > 64 | > 64 | MIC (Aspergillus fumigatus [7]): > 64 µg/mL; MIC (Aspergillus fumigatus [8]): > 64 µg/mL; MFC (Cryptococcus neoformans): > 64 µg/mL; MIC (Cryptococcus neoformans): 4 µg/mL (≈ 13.1 µM); MFC (Aspergillus nidulans): > 64 µg/mL; MIC (Aspergillus nidulans): 64 µg/mL (≈ 209 µM); MIC (Candida albicans [9]): 16 µg/mL (≈ 52.2 µM); MIC (Candida albicans [10]): > 64 µg/mL; MFC (Candida dubliniensis): > 64 µg/mL; MIC (Candida dubliniensis): 0.125 µg/mL (≈ 0.408 µM); MFC (Nakaseomyces glabratus): > 64 µg/mL; MIC (Nakaseomyces glabratus): 8 µg/mL (≈ 26.1 µM); MFC (Aspergillus fumigatus [11]): > 64 µg/mL; MIC (Aspergillus fumigatus [11]): > 64 µg/mL; MFC (Trichosporon asahii): > 64 µg/mL; MIC (Trichosporon asahii): 1 µg/mL (≈ 3.27 µM); MIC (Candida albicans [12]): 16 µg/mL (≈ 52.2 µM)
